In the EternaBench riboswitch data:

Tested on: MS2 coat protein
Test: apparent Kd, MS2 coat protein; higher = weaker binding; RNA-MaP array
In short: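 Apparent Kd values come from the median of binding-curve fits to single clusters. To obtain them, designed RNAs transcribed on an Illumina sequencing chip from sequenced DNA templates were incubated at room temperature with fluorescently labeled MS2 coat protein at 1.5 nM to 3 μM, with or without input ligand, for 0.8–1.5 h at the lowest and 10–20 min at the highest concentrations. Designs measured on fewer than 10 clusters were excluded.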

[1] = designed as: OFF switch for flavin mononucleotide, no ligand
[2] = ligand present: flavin mononucleotide, designed as: OFF switch for flavin mononucleotide
[3] = designed as: ON switch for tryptophan, no ligand
[4] = ligand present: tryptophan, designed as: ON switch for tryptophan
[5] = designed as: ON switch for flavin mononucleotide, no ligand
[6] = ligand present: flavin mononucleotide, designed as: ON switch for flavin mononucleotide
[7] = designed as: ON switch for theophylline, no ligand
[8] = ligand present: theophylline, designed as: ON switch for theophylline

Row | Sequence | apparent Kd [1] [nM] | apparent Kd [2] [nM] | apparent Kd [5] [nM] | apparent Kd [6] [nM] | other results
1 | GCUUGCUCAGAGGAUAUAGUUUCAACCACUCUACUAGAAGGCUGUACAUGAGGAUCACCCAUGUCCUUAAUCUC | 22.6 | 23.7 | – | – | –
2 | AACCACGAGUCGGCCGCCACUUGCAACUAGUUUCAGAAGCAGAAACAUGAGGAUCACCCAUGUCGAAGGACCGGGACUUUACAGG | – | – | – | – | apparent Kd [3]: 23.2 nM; apparent Kd [4]: 18.7 nM
3 | ACAUGAGGAUCACCCAUGUAAAUGAUAUGUCACCAUGAUGUUAGAAGGAAAGCGGAAAGUCAAUUUUAGGAUAUAAUGUAUUGA | – | – | 11.9 | 8.51 | –
4 | UUGAAGAAUCACAUGAGGAUCACCCAUGUCAGGGUGAGUUUUGAGGAUAUACCGCCCAGGACUCGGUAGAAGGCAAGAAAUUAA | 553 | 562 | – | – | –
5 | UCUUCCCGCUUAGGAUAUCUUGCUAAUUUGUGUAGAGAAGGAAGUGUAAACAUGAGGAUCACCCAUGUGGCCUCCAGAUAAAGC | 12.1 | 14.9 | – | – | –
6 | AGGAACGAAGGAUAUGAUGAAUAGUACAUGAGGAUCACCCAUGUGGCCACCUUAGACAUCUCAGAAGGACGAUACU | 33.6 | 25.1 | – | – | –
7 | UUGUGUUCUUAGGAUAUACAACUUACCAUCAGAGUAGAAGGAAGGACAUGAGGAUCACCCAUGUGGGCUAGCAG | 154 | 21.7 | – | – | –
8 | UGCGCGAGAGGAUAUUAUCGUAACUACAUGAGGAUCACCCAUGUUUCGCCCGUAGCUGGAUAAGAAGGCUCGAGUG | 14.6 | 20.7 | – | – | –
9 | AUGAUGUAAGGAUAUUGCGCGAUGUUUACCAUUGGUCUGCACAAGAAGGUACAUGAGGAUCACCCAUGUGGGCC | 27.9 | 39.9 | – | – | –
10 | UAGCGGACUGUGAGGAUAUAGCAAAUUCAACAAUUCUAGAAGGCACAUGAGGAUCACCCAUGUAGAGUGAUUAA | 38.5 | 70.7 | – | – | –
11 | UCACACGUUGUAGGAUAUGUCACGCAUAGAACAUGAGGAUCACCCAUGUAUCCCUGUCAUGCCAGACAGAAGGACACUAACGCG | 55.5 | 129 | – | – | –
12 | UAACUCAAGUAACAGGAUAUGAGUGCGGAUACAUGAGGAUCACCCAUGUUGACGAUAACCGGACAACAGAAGGGUACCUAACUUGG | – | – | 33.5 | 22.2 | –
13 | GAGAGAUAAGGAUAUCCACAACGGGACAUGAGGAUCACCCAUGUACCCUCAUUCCUCGCAGGAGAAGGUAUCAUGU | 22.4 | 44.3 | – | – | –
14 | CCCUCCAGAACGGCCGCCACUAAAGGGUUGUGUGCGACUCCGGAACAUGAGGAUCACCCAUGUCUUAGGACCGGGUUCCCUUCUA | – | – | – | – | apparent Kd [3]: 62 nM; apparent Kd [4]: 56.5 nM
15 | AAAGGCGUAGGAUAUACAUGAGGAUCACCCAUGUAUCACAAUAACGAGGAAUGAAAGUGUAGAAGGACGAUAAC | 7.48 | 6.8 | – | – | –
16 | UAGGUGCUCUAAGGAUAUUAUACAUGAGGAUCACCCAUGUGGCGACCAAGGGUAGAAGAGGAACUUAAGAAGGUAGAUGUAUAG | 43.2 | 34 | – | – | –
17 | GGCGUCCAAUUGCAGGAUAUCGGCCGAACAACAUGAGGAUCACCCAUGUCUUGCCACAAUCAUGCCGAGAAGGGCAGAAGAACGUG | – | – | 21 | 10.1 | –
18 | UUGGUCCACAGACAUGAGGAUCACCCAUGUAGUAGUUGAAUGAGAAGGGCACUGGCUUGUCAGGUGCAGGAUAUCAGUCUAUGU | 118 | 106 | – | – | –
19 | UUCCUUGUCGAGAAGGAAUGGCACUUGAGGCGAUUAGGAUAUCGAUACAUGAGGAUCACCCAUGUUGUGUCUCAUAGUAUGACA | 12 | 12.4 | – | – | –
20 | CUGUUUGUUUGGGUCUGUCAAAAGAACGAUACCAGCCGCAUUAUGGGCCCUUGGCAGCGUAGGACAUGAGGAUCACCCAUGUACG | – | – | – | – | apparent Kd (designed as: OFF switch for theophylline, no ligand): 18.7 nM; apparent Kd (ligand present: theophylline, designed as: OFF switch for theophylline): 35.2 nM
21 | AAAUUCGGGAUCUAGGAUAUGUGCGUUUACACAUGAGGAUCACCCAUGUCUCACAGCCGUUUACCACAGAAGGAGAAACGACCUUA | – | – | 31.1 | 23.9 | –
22 | GGGAGAAAUGGAGGAUAUAUUAAAGCACAGCUGACAUGAGGAUCACCCAUGUGAAUUAAAGAUGCAUAGAAGGCCAAACUACAA | – | – | 17.3 | 11.8 | –
23 | CGCGGAACAUGAGGAUCACCCAUGUUAUGUAACAGCAAACUAAGAAGGCGUUAUAUAAGUAUGGACGAGGAUAUUAGCUUGAGU | – | – | 24.3 | 8.8 | –
24 | GCAAAGAAAGCAGUGUAAACAUGAGGAUCACCCAUGUGAUGGAGAAGGUAUAGGCUGGUCGUAUAUAAGGAUAUCCUAAGCAAA | – | – | 18.6 | 17.6 | –
25 | GAACAUGAGGAUCACCCAUGUAGACGCAGGCUAAUAGAAUCGAGAAGGGCUAUAUGGGAACGCCAGCAGGAUAUCGGAGGUCAA | – | – | 84 | 49.1 | –
26 | CUGGAUCCGGGAGGAUAUAGACGUUCAGCCUCGUUGCUAACAAGACAUGAGGAUCACCCAUGUAUCUAGAAGGCCCGCCUGGGA | – | – | 19.8 | 13.8 | –
27 | UUAGUGGAACGGAAGGAUAUGAGCCACCCUACAUGAGGAUCACCCAUGUGAGCGUUGGCAGCGCAUCAGAAGGUCCUCCUACGAGU | – | – | 6.63 | 5.9 | –

Row | Sequence | apparent Kd [1] [nM] | apparent Kd [2] [nM] | apparent Kd [5] [nM] | apparent Kd [6] [nM] | other results
28 | CACUACAUGAGGAUCACCCAUGUCUUCCGACGAGGACCGGUACGGCCGCCACUCGAACCUCCAACUAAUACCUCAACCGUCUGAU | – | – | – | – | apparent Kd [3]: 80.5 nM; apparent Kd [4]: 54.6 nM
29 | GCGACAUGAGGAUCACCCAUGUGCCUCGUGUUAUUCUCUUUAAGAAGGAACGGGUAGCUCUAUUGUUAGGAUAUUAAUGGAAUU | 689 | 724 | – | – | –
30 | GUUCGGCGAGGAUAUCUGCUACAGUACAUGAGGAUCACCCAUGUGGGUUAUGUCCGGUCCAGAGAAGGCGCUGCCA | 33.4 | 47.9 | – | – | –
31 | AUACCAUCCCAAGGAUAUGUUACCUAGACAUGAGGAUCACCCAUGUGAGAUUAGAGCUGUCGCGUACAGAAGGUGGUGAUGACA | 25.3 | 28.1 | – | – | –
32 | GUUGACGAGUCAGGAUAUGAUUAGUGGGAGAAACAGCAACUCACAUGAGGAUCACCCAUGUAUGUUCAGAAGGGACGCCGAUCA | 63.9 | 183 | – | – | –
33 | GGACGGUGGUGAGGAUAUUGUCACAUGAGGAUCACCCAUGUCGUCUGGGAGCGGACUCCUCGGUCCAAGAAGGCACGACCAGCC | 246 | 431 | – | – | –
34 | AAUGGGUGAGAUCGUUUCAACAUGAGGAUCACCCAUGUUGACAGAAGGAGGUCUAAAUAGCUACCCUAGGAUAUGUCCAUGCGA | 19.9 | 31.9 | – | – | –
35 | UAACCCGUGUAGAAGGCAAGCUCCGCGCUGGUCGUCAUCACAUGAGGAUCACCCAUGUGGAAGAUUGAGGAUAUACGCGCGAUG | 5.45 | 7.53 | – | – | –
36 | AAUACAAAACAUGAGGAUCACCCAUGUCCCGAGACUAAACUAAGAAGGUGACCAACCAAAAGGGUCAAGGAUAUUAGGAUCUAU | – | – | 28.9 | 13.4 | –
37 | GAUCCACAUGAGGAUCACCCAUGUGAGGAUACCAGUACCAGAUCCUACCCUUGGCAGCCUAACCUUCAUUCAACACGAAUAAGAA | – | – | – | – | apparent Kd [7]: 12.4 nM; apparent Kd [8]: 14.3 nM
38 | CAUCCUCUUUGACAUGAGGAUCACCCAUGUAUUGCAGUGACCAGAAGGCGUUCCCACAAAGUGGACGAGGAUAUGGAAAAGCCG | 193 | 184 | – | – | –
39 | AUGAGCUGAGGAUAUAUUAACCUGUACAUGAGGAUCACCCAUGUAGCGUGUAGAGUGAGAAUAGAAGGCAGACAUC | 17.2 | 12.8 | – | – | –
40 | AAUGCGAGACUAGGAUAUUGCAUUCAACUCGUGCAAGAAGGAGUCGUUUCAUACAUGAGGAUCACCCAUGUCCAUAUUUCUCAA | – | – | 14.5 | 7.44 | –
41 | UAGGAUUAAGGAGGAUAUCGCCAAUAAGCUUCGCGAGAAGGCCUAUAUACAUGAGGAUCACCCAUGUUUGGUUGUUAGUGUCUU | 7.9 | 10.6 | – | – | –
42 | GUUGGACAUGAGGAUCACCCAUGUGAAUUGUUUUCCACGUACUAGGAUAUCGCGGGACAAACCAUCGAGAAGGAGUCGACCUAA | 14.4 | 12.2 | – | – | –
43 | UAAAUACAUGAGGAUCACCCAUGUUUGGAUACCAGAUAUGACAUUAUCCCUUGGCAGCCAUUCGUUCCAAAUGCUAUUGUGAAGG | – | – | – | – | apparent Kd [7]: 22.5 nM; apparent Kd [8]: 31 nM
44 | UUACAUACCUUAGGAUAUCAUCGUAGUAGGGCAAUAUAACAUGAGGAUCACCCAUGUCUCGUGCGUGAGAAGGAAGAACGUCAU | – | – | 32.7 | 27.8 | –
45 | CCUUAACAUGAGGAUCACCCAUGUCUGGAUACCAGAUACAGAUAAAUCCCUUGGCAGCCAAAAUAUGAAAGAAAUAAAAUAAGAA | – | – | – | – | apparent Kd [7]: 41.3 nM; apparent Kd [8]: 48.9 nM
46 | UACGAGUAAGGAUAUACACUGACCCAAAGAGUACAGAAAAUGUAGAAGGUACAUGAGGAUCACCCAUGUAGGUG | 85.2 | 94.3 | – | – | –
47 | CGAGUGUGAGGAUAUCAGUUCAAUAGGGCUACGCCGUGUCGUGAGAAGGCACAUGAGGAUCACCCAUGUAAUAA | 58.3 | 122 | – | – | –
48 | CAAUAUUUCCAGAAGGGCAAGCUAACACCAACUGCAGGAUAUGGUUUCAUACAACAUGAGGAUCACCCAUGUGGCACAGGUUCC | – | – | 18.6 | 17.2 | –
49 | AAGCUCUCAGGAUAUACAUGAGGAUCACCCAUGUGGUCGUAUUUAAAGUGGAGCAGCAGUAGAAGGGAGGCGAC | 24.5 | 20.4 | – | – | –
50 | UUAUAGAGAGGAUAUACAUGAGGAUCACCCAUGUUAUUACCAAGCUUGAUGGGUAUGCGUAGAAGGCUCAUGAA | 19.1 | 35 | – | – | –
51 | GUCGGCUCAGUGUAGGAUAUGUCAAAGGUCACAUGAGGAUCACCCAUGUCUCGACGCAAAUUAGGACAGAAGGACAGCCAAAGCAU | – | – | 7.57 | 4.97 | –
52 | AGGAUCCAGGAGAAGGCAACUGUAGUUUGGCAUUGAGGAUAUCCAAAGACCCGCUAGAUAGGAGCACAUGAGGAUCACCCAUGU | – | – | 35.5 | 19.1 | –
53 | CAAUGAAACAUUCAGGAUAUGGUACAAGGAACAUGAGGAUCACCCAUGUCAAGAAAAGAAAAUCACCAGAAGGGAACAAGACAAAA | – | – | 41.5 | 32.3 | –
54 | GGGCAACAUGAGGAUCACCCAUGUCGUCAUGGGUUCAAUCGGAGAAGGAACGGAGUGAUAUCCAGUUAGGAUAUCCGCUACACU | 44.6 | 44 | – | – | –
